# Measured values from ChEMBL document CHEMBL5331127, “Discovery of ARD-2051 as a Potent and Orally Efficacious Proteolysis Targeting Chimera (PROTAC) Degrader of Androgen Receptor for the Treatment of Advanced Prostate Cancer” (J Med Chem, 2023).
# Activity calls are given as the source filed them. No cut-off for these calls is given here.
# How the values were obtained:
# [1] = Oral bioavailability in Beagle dog at 3 mg/kg measured up to 24 hrs by LC-MS/MS analysis; format: ADME, organism-based, Canis lupus familiaris; conditions: in vivo
# How it was run: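 Male Beagle dogs. IV 1 mg/kg in 10% PEG400 + 90% PBS (pH 8.0); PO 3 mg/kg in 90% PEG400 + 10% Cremophor. Plasma PK to 24 h; F from IV and PO exposure.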
# [2] = AUC(0 to t) in Beagle dog at 3 mg/kg, po measured up to 24 hrs by LC-MS/MS analysis; format: ADME, organism-based, Canis lupus familiaris; parameters: time < 24 hrs, dose 3 mg/kg, route po; conditions: in vivo
# How it was run: (§1)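 Male Beagle dogs dosed orally at 3 mg/kg in 90% PEG400 + 10% Cremophor.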
# [3] = Drug concentration in ICR mouse plasma at 10 mg/kg, po measured after 1 hr; format: ADME, organism-based
# How it was run: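 Mice given a single 10 mg/kg dose by oral gavage, 3 mice per time point. Plasma drug levels measured at 1, 3, 6 and 24 h; mean ± SD reported.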
# [4] = system: VCaP; test: Antitumor activity against human VCaP cells xenografted in CB17 SCID mouse assessed as tumor growth inhibition at 15 mg/kg, po administered for 21 days; format: functional; conditions: 504 h, time 21 day, read-out: TGI
# [5] = Downregulation of KLK3 gene expression in human LNCaP cells at 0.3 nM incubated for 24 hrs by qRT-PCR analysis; format: functional
# How it was run: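 LNCaP cells (RPMI 1640) or VCaP cells (DMEM Glutamax), both with 10% FBS, treated for 24 h. KLK3 mRNA measured by qRT-PCR and calculated by the comparative CT method against GAPDH and vehicle.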
# [6] = Half life in Beagle dog at 3 mg/kg, po measured up to 24 hrs by LC-MS/MS analysis; format: ADME, organism-based, Canis lupus familiaris; conditions: in vivo; how it was run: as §1
# [7] = Metabolic stability in mouse hepatocytes assessed as half life at 1 uM measured upto 120 mins in presence of NADPH by LC-MS/MS analysis; format: ADME, cell-based, Hepatocyte; conditions: 2 h
# [8] = Metabolic stability in rat liver microsomes assessed as half life at 1 uM measured upto 45 mins in presence of NADPH by LC-MS/MS analysis; format: ADME, Microsome; conditions: 0.75 h
# How it was run: (§2)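 Pooled liver microsomes from each species: 1 μM compound with 0.5 mg/mL microsomes and 1.7 mM NADPH in 0.1 M K-phosphate, pH 7.4, 5 mM MgCl2, 37 °C. Sampled at 0, 5, 10, 15, 30 and 45 min with cold ACN quench. No-NADPH incubation as negative control; ketanserin as positive control. LC-MS/MS; half-life from ln(remaining) versus time.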
# [9] = molecular target: T1, Cytochrome P450 2B6 (Homo sapiens, UniProt P20813); test: Inhibition of CYP2B6 in human liver microsomes preincubated for 5 mins followed by NADPH addition and measured after 10 mins by LC/MS analysis; format: ADME, Microsome
# T1 sequence (P20813 whole entry): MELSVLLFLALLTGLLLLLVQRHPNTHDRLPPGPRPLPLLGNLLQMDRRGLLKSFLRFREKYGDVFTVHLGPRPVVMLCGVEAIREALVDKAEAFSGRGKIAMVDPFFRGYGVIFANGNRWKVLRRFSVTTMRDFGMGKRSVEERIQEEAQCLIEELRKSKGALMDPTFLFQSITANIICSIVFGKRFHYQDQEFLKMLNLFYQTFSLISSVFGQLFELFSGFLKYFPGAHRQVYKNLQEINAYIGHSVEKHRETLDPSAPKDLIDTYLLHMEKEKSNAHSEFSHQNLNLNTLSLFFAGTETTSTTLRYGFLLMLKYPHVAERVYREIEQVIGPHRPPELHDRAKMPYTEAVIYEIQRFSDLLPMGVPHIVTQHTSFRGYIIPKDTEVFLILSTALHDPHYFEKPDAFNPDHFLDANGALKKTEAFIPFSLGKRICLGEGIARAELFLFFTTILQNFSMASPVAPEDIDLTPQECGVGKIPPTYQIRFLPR
# [10] = system: Mus musculus; test: In vivo induction of androgen receptor degradation in human VCaP cells xenografted in CB17 SCID mouse assessed as reduction in KLK3 mRNA level at 12.5 mg/kg, po measured after 6 to 24 hrs by qRT-PCR analysis; format: functional, organism-based; conditions: time 6-24 hrs
# [11] = Metabolic stability in rat plasma assessed as half life at 1 uM measured upto 120 mins by LC-MS/MS analysis; format: ADME, cell-free; conditions: 2 h
# How it was run: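 Compound at 1 μM final in pre-warmed plasma of each species, 37 °C for up to 2 h. ACN/IS quench at 0, 5, 15, 30, 60 and 120 min; LC/MS. Procaine as reference (benfluorex for rat). t1/2 = 0.693/slope of ln(fraction remaining) versus time.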
# [12] = Metabolic stability in human liver microsomes assessed as half life at 1 uM measured upto 45 mins in presence of NADPH by LC-MS/MS analysis; format: ADME, Microsome; conditions: 0.75 h; how it was run: as §2
# [13] = Half life in Sprague-Dawley rat at 10 mg/kg, po measured up to 24 hrs by LC-MS/MS analysis; format: ADME, organism-based; conditions: in vivo
# How it was run: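 Male SD rats given a single oral dose of 10 mg/kg in 5% DMSO + 10% Solutol + 85% saline.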
# [14] = Downregulation of KLK3 gene expression in human VCaP cells at 1 nM incubated for 24 hrs by qRT-PCR analysis; format: functional
# How it was run: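 VCaP cells (ATCC) grown in DMEM with Glutamax plus 10% FBS at 37 °C, 5% CO2. Cells treated 24 h; KLK3 mRNA measured by qRT-PCR, expression by comparative CT method, normalised to GAPDH (ΔCT) and then to vehicle control (ΔΔCT).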
# [15] = Metabolic stability in monkey hepatocytes assessed as half life at 1 uM measured upto 120 mins in presence of NADPH by LC-MS/MS analysis; format: ADME, cell-based, Macaca mulatta, Hepatocyte; conditions: rhesus monkey, 2 h
# [16] = Metabolic stability in dog hepatocytes assessed as half life at 1 uM measured upto 120 mins in presence of NADPH by LC-MS/MS analysis; format: ADME, cell-based, Canis lupus familiaris, Hepatocyte; conditions: 2 h
# [17] = Half life in Sprague-Dawley rat at 1 mg/kg, iv measured upto 24 hrs by LC-MS/MS analysis; format: ADME, organism-based; conditions: in vivo
# How it was run: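 Male ICR mice (2 mg/kg), male SD rats (1 mg/kg) or male Beagle dogs (1 mg/kg) given a single intravenous dose in 10% PEG400 + 90% PBS adjusted to pH 8.0 with NaOH.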
# [18] = system: LNCaP; test: Growth inhibition in human LNCaP cells incubated for 4 days by WST-8 assay relative to control; format: functional; conditions: time 4 day
# How it was run: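 LNCaP cells grown in RPMI 1640 with 10% FBS, treated for 4 days. Viability read by WST-8 assay.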
# [19] = Clearance in Sprague-Dawley rat at 1 mg/kg, iv measured upto 24 hrs by LC-MS/MS analysis; format: ADME, organism-based; conditions: in vivo
# How it was run: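 Male Sprague Dawley rats received a single intravenous dose of 1 mg/kg, formulated in 10% PEG400 + 90% PBS adjusted to pH 8.0 with 0.5 N NaOH.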
# [20] = system: VCaP; test: Induction of androgen receptor degradation in human VCaP cells at 100 nM pretreated with MLN4924 for 2 hrs followed by compound addition and 3 hrs by Western blot analysis; format: functional, cell-based; conditions: time 5.0 hrs
# How it was run: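 LNCaP or VCaP cells pretreated 2 h with DMSO, ARi-12 (10 μM), thalidomide (10 μM), MG-132 (3 μM) or MLN4924 (0.5 μM), then given degrader at 100 nM for 3 h. AR measured by Western blot with GAPDH as loading control.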
smiles,measurement,setting,value
C[C@H]1CC2(CCN(c3ccc(C(=O)N4CCN(C5CN(c6ccc7c(c6)C(=O)N(C6CCC(=O)NC6=O)C7=O)C5)CC4)cc3)CC2)CN1c1ccc(C#N)c(Cl)c1 (stereo not given in full),F,[1],46%
same,AUCt,[2],4460 ng·h/mL
same,concentration at 1 h,[3],495 ng/mL
same,inhibition in vivo at 15 mg/kg,[4],61%
same,Activity,[5],53%
same,t1/2,[6],3.4 h
same,t1/2,[7],> 2 h
same,t1/2,[8],> 1 h
same,IC50,[9],> 10 µM
same,Activity,[10],Active
same,t1/2,[11],> 2 h
same,t1/2,[12],> 1 h
same,t1/2,[13],3.9 h
same,Activity,[14],51%
same,t1/2,[15],> 2 h
same,t1/2,[16],> 2 h
same,t1/2,[17],2.1 h
same,Imax,[18],100%
same,clearance,[19],10.2 mL/min/kg
same,Activity,[20],inactive
